Published values of several laboratories.
Lines come from different studies, so protocols differ.
RET: Proto-oncogene tyrosine-protein kinase receptor Ret (RET, Homo sapiens, UniProt P07949)
RET V804M: Proto-oncogene tyrosine-protein kinase receptor Ret (RET, Homo sapiens, UniProt P07949, V804M)
RET V804L: Proto-oncogene tyrosine-protein kinase receptor Ret (RET, Homo sapiens, UniProt P07949, V804L)
RET M918T: Proto-oncogene tyrosine-protein kinase receptor Ret (RET, Homo sapiens, UniProt P07949, M918T)

For `CN(C)CC#Cc1ccc(OCCCc2sc(N3CCc4cccc(C(=O)Nc5nc6ccccc6s5)c4C3)nc2C(=O)O)c(F)c1`, the remaining binding was 100% (RET; cell-free assay, competition with immobilised ligand; 1 µM).
For `c1cncc(-c2cccc(Nc3nccc(NC4CCCCC4)n3)c2)c1`, the remaining binding was 8.8% (RET V804M; binding, competition with immobilised ligand; 10 µM).
`Cc1cnc(Nc2ccc(C(=O)N3CCC(N4CCCC4)CC3)cc2)nc1-c1cc2ccccc2s1` gave a remaining binding of 25% (RET V804M; binding, competition with immobilised ligand; 1 µM).
`C=CC(=O)N1CCC(C(=O)NCC(=O)N2CCN(c3nc(-c4cnc(N)nc4C(F)F)nc(N4CCOCC4)n3)CC2)CC1` has a remaining binding of 100% (RET V804M; binding, competition with immobilised ligand; 1 µM).
`COc1cnc(Nc2cccc(S(N)(=O)=O)c2)nc1N1CCN(c2ccccc2)CC1` gave a remaining binding of 73% (RET V804L; binding, competition with immobilised ligand; 1 µM).
`O=C(NCC1CCOCC1)c1n[nH]cc1NC(=O)c1c(F)cccc1F` has a remaining binding of 100% (RET V804L; binding, competition with immobilised ligand; 1 µM).
`COc1cc(-c2cn(C3CCc4c(F)cccc4N(CC(F)(F)F)C3=O)nn2)ccc1-n1cnc(C)c1` (centres unmarked) has a remaining binding of 88% (RET V804M; cell-free assay, competition with immobilised ligand; 1 µM).
For `COc1ncc2cc3ccccc3nc2c1C#N`, the remaining binding was 96% (RET; cell-free assay, competition with immobilised ligand; 5 µM).
For `CCN1CCN(Cc2ccc(C(=O)Nc3ccc(C)c(Oc4ccc5c(c4)CC(=O)N5)c3)cc2C(F)(F)F)CC1`, the remaining binding was 67% (RET V804M; binding, competition with immobilised ligand; 1 µM).
`CN(CCCC(F)(F)F)c1nccc(-c2cnn3ncccc23)n1` has a remaining binding of 100% (RET V804L; binding; 1 µM).
For `COc1cc(-c2cn(C3CCc4ccccc4N(CC(F)(F)F)C3=O)nn2)ccc1-n1ccc(C)n1` (centres unmarked), the remaining binding was 100% (RET V804M; cell-free assay, competition with immobilised ligand; 1 µM).
For `CN(C)c1nccc(-c2cnn3ncccc23)n1`, the remaining binding was 99% (RET V804L; binding; 1 µM).
With `CN(C(=O)c1ccccc1)c1cc(N(C)c2ccc3c(c2)CCc2ccc(C(=O)NCCN4CCOCC4)cc2C3=O)ccc1F` the remaining binding was 100% (RET M918T; cell-free assay, competition with immobilised ligand; 1 µM).
`O=C(c1ccc(Nc2nccc(-c3cc4ccccc4s3)n2)cc1)N1CCC(N2CCCC2)CC1` gave a remaining binding of 80% (RET V804L; binding, competition with immobilised ligand; 1 µM).
`N[C@H]1CCN(c2nccc(-c3cnn4ncccc34)n2)C1` has a remaining binding of 100% (RET V804M; binding; 1 µM).
The remaining binding of `O=C(N[C@H]1CCCCC/C=C\C2C[C@@]2(C(=O)O)NC(=O)[C@@H]2C[C@@H](Oc3ccncc3)CN2C1=O)OC1CCCC1` (some centres unmarked) is reported as 96% (RET M918T; binding, competition with immobilised ligand; 1 µM).
`Cc1cnn2ncc(-c3ccnc(N(C)C)n3)c2c1` has a remaining binding of 100% (RET V804L; binding; 1 µM).
The remaining binding of `O=C(Nc1ccc(Oc2ccc(F)cc2)cc1)N1CCc2ncccc2[C@H]1c1ccc(F)cc1` is reported as 100% (RET M918T; cell-free assay, competition with immobilised ligand; 1 µM).
With `COc1ccnn2ncc(-c3ccnc(N(C)C)n3)c12` the remaining binding was 100% (RET V804M; binding; 1 µM).
For `O=C(NCCCN1CCOCC1)c1ccc(Nc2ncc(Cl)c(-c3ccc(Cl)s3)n2)cc1`, the remaining binding was 13% (RET V804L; binding, competition with immobilised ligand; 1 µM).
